The target of series [1] is T1, PfGluPho (PfG6PD) (Plasmodium falciparum, UniProt Q8IKU0).
T1 sequence (Q8IKU0 1-910): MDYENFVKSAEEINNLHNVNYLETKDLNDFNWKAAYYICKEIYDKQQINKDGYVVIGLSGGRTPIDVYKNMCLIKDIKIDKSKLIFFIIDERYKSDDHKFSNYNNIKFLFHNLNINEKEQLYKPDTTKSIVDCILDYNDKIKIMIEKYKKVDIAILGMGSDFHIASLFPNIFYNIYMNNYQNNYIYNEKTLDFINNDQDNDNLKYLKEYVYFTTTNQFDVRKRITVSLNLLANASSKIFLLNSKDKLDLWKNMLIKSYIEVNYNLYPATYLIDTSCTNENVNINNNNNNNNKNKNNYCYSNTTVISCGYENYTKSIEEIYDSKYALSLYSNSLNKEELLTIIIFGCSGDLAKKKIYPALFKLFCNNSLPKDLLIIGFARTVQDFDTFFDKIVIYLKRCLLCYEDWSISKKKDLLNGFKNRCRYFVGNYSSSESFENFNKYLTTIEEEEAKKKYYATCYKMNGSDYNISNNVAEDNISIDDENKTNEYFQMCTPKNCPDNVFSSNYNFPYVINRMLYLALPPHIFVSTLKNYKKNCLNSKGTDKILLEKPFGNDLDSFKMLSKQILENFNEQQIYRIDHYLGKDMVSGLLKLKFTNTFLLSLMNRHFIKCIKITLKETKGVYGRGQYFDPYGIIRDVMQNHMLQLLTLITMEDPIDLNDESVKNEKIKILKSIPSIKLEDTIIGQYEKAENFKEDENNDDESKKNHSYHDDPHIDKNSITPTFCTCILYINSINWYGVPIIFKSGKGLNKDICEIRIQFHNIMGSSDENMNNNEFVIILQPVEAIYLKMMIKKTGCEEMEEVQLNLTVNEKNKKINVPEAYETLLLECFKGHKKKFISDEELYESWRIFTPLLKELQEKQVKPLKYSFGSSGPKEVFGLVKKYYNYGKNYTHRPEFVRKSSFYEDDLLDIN
The experiment in a line: PfGluPho primary dose response assay, resazurin/diaphorase-coupled. Format: biochemical. Conditions: for Decrease in potency relative to 5a: vs. 5a, Table 2. (In general: The colour change of resazurin is a common sign of viable cells or microbes.)

For series [2], the target named is PfGluPho (Plasmodium falciparum, UniProt Q8IKU0). Description: Mechanism of inhibition. It counts as biochemical. The essentials: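 Test compound, titrated in DMSO, and G6P or NADP+ varied together. Substrate solution final: 3.3 mM MgCl2, 1 mM TCEP, 0.05 M Tris, plus 5 μM NADP+ (G6P titration) or 25 μM G6P (NADP+ titration). Reaction started with PfGluPho (final 0.2 μg/mL) in 0.005% Tween 20. NADPH fluorescence (ex340/em460) monitored over 10 min; initial slopes taken.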

Series [3] concerns P. falciparum. The experiment in a line: P. falciparum in culture. Format: cell-based. The note with it: Plasmodium falciparum, read-out: IC50 against P. falciparum in culture. The essentials:
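Chloroquine-sensitive 3D7 and chloroquine-resistant Dd2 blood-stage strains. Infected RBCs seeded at 0.25% parasitemia (>70% rings) and 1.25% hematocrit in hypoxanthine-free medium, with varying test compound concentrations and a chloroquine control. Incubated 72 hours. Growth was read as 3H-hypoxanthine incorporation, and IC50 was derived by non-linear regression.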

For series [4], the target named is hG6PD (Homo sapiens, UniProt P11413). Description: hG6PD counter screen. It counts as biochemical. Conditions: Figure 3. In general terms: Counterscreens check selectivity or assay interference.
Chain of hG6PD (P11413 whole entry): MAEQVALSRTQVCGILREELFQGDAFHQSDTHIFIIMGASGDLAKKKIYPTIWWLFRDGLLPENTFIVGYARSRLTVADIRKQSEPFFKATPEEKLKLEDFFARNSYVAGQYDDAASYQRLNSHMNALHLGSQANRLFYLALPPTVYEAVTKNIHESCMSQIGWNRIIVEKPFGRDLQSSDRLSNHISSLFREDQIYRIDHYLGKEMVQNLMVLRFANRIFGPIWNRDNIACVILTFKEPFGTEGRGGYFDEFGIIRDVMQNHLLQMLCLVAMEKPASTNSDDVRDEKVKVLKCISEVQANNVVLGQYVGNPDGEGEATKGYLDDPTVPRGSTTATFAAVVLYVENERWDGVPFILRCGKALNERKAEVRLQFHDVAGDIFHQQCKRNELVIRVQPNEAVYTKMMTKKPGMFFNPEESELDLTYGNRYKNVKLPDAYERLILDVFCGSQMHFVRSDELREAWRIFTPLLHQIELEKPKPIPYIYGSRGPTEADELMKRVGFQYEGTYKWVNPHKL
Series [5] in a line: Aqueous solubility. It counts as physicochemical.
Series [6] is described as follows: Chemical stability. It counts as physicochemical. Conditions: 10 μM, 1% DMSO, 5 equivalents of GSH, PBS pH 7.4, 23 °C, duration of the study.
For series [7], the target named is T1, PfGluPho (PfG6PD). The experiment in a line: Orthogonal PfGluPho assay, direct detection of NADPH. It counts as biochemical. Conditions: Potency PfG6PD NADPH Kinetic.
The mark [8] stands for this setting: PfG6PD IC50, Table 3, necessity of styryl moiety.
Setting [9] is: Potency PfG6PD Primary Assay, Table 5, Ave. ± S.E.M.
Where [10] appears, read: Potency PfG6PD Primary Assay, Table 6, Ave. ± S.E.M.

We go through 17 compounds from PMC3530835 (Journal of medicinal chemistry, 2012).

pIC50: −log10 of the molar value. Converted amounts (≈) assume the structure as drawn. A value given as a limit tells only on which side of the number the result lay.

Usually pIC50 stands for the negative decadic logarithm of the IC50, by convention in mol/L. With `CCN1CCCC1CNC(=O)c1ccc2c(c1)NC(=O)CS2` (stereo not drawn) [Compound 3d], the “PfG6PD activity (in words)” value in series [1] was “complete loss of activity”. The pIC50 in series [1] (setting [8]) is < 4.10. Regarding `CCN1CCCC1CNC(=O)c1ccc2c(c1)NC(=O)/C(=C/c1ccccc1C)S2` (stereo not drawn) [Compound 5c], the “Decrease in potency relative to 5a” value in series [1] stood at 3 fold.

For the compound `CCN1CCCC1CNC(=O)c1ccc2c(c1)NC(=O)/C(=C/c1ccccc1OC)S2` (stereo not drawn) [Compound 5d], the “Decrease in potency relative to 5a” value in series [1] came to 5 fold. Consider `CCN1CCCC1CNC(=O)c1ccc2c(c1)NC(=O)C(Cc1ccccc1F)S2` (stereo not drawn) [Compound 10], for which the “PfG6PD activity (in words)” value in series [1] is recorded as “complete loss of activity”. The pIC50 in series [1] (setting [8]) is < 4.10.

The term solubility denotes how much of the substance goes into solution per volume. Lower therefore signals little dissolved substance. For `CCN1CCC[C@@H]1CNC(=O)c1ccc2c(c1)NC(=O)/C(=C/c1ccccc1F)S2` [Compound 11, (R,Z)-N-((1-ethylpyrrolidin-2-yl)methyl)-2-(2-fluorobenzylidene)-3-oxo-3,4-dihydro-2H-benzo[b][1,4]thiazine-6-carboxamide], in series [2] (G6P titration), the “Type of inhibition vs. G6P” value is listed as “competing with the substrate”. Moreover, the “Type of inhibition vs. NADP+” value in series [2] (NADP+ titration) was “mixed-type inhibition”. Moreover, the pIC50 in series [3] is 5.59. Also, the “Selectivity for PfGluPho over hG6PD (in words)” value in series [4] is “selective”. Also, the solubility in series [5] (1x PBS, pH 7.4) is 71 µg/mL (≈ 167 µM); in series [5] (pION's buffer, pH 5), > 126 µg/mL; in series [5] (pION's buffer, pH 6.2), > 126 µg/mL; in series [5] (pION's buffer, pH 7.4), 29.4 µg/mL (≈ 69.1 µM). Also, the “Preference for the R-enantiomer versus the S-enantiomer” value in series [1] (11 vs. 12, Table 4) was 8 fold. For the same compound, in series [6], the “Reactivity with GSH (in words)” value is “remained intact”. Regarding `CC(C)(C)OC(=O)N1CCCC1CNC(=O)c1ccc2c(c1)NC(=O)/C(=C/c1ccccc1F)S2` (stereo not drawn) [Compound 14], in series [1], the “PfG6PD activity (in words)” value is “inactive”. Moreover, the pIC50 in series [1] (Potency PfG6PD Primary Assay, Table 4, Ave. ± S.E.M.) is < 4.10.

With `COc1ccc(/C=C2\Sc3ccc(C(=O)NCCN(C)C)cc3NC2=O)cc1` [Compound 19], the pIC50 in series [1] (setting [9]) and in series [7] (Table 5) was < 4.10 in each case. For `CCCN(CCC)CCNC(=O)c1ccc2c(c1)NC(=O)/C(=C/c1ccccc1)S2` [Compound 26], in series [1] (setting [9]), the pIC50 was < 4.10.

With `CCCN(CCC)CCNC(=O)c1ccc2c(c1)NC(=O)/C(=C/c1ccc(C)cc1)S2` [Compound 27], the pIC50 in series [1] (setting [9]) was < 4.10. Consider `COc1ccc(/C=C2\Sc3ccc(C(=O)NCCN4CCCC4)cc3NC2=O)cc1` [Compound 30], for which the pIC50 in series [7] (Table 6) is < 4.10. Still for that read-out and setting: under `O=C1Nc2cc(C(=O)NCCN3CCCC3)ccc2S/C1=C\c1ccccc1Cl` [Compound 31] stands < 4.10. Consider `O=C1Nc2cc(C(=O)NCCN3CCOCC3)ccc2S/C1=C\c1ccccc1F` [Compound 34], for which the pIC50 in series [1] (setting [10]) and in series [7] (Table 6) was < 4.10 throughout. Regarding `O=C1Nc2cc(C(=O)NCCN3CCCCCC3)ccc2S/C1=C\c1ccccc1Cl` [Compound 36], in series [7] (Table 6), the pIC50 was < 4.10. `COc1cccc(/C=C2\Sc3ccc(C(=O)NCCN4CCCCCC4)cc3NC2=O)c1` [Compound 37]: the pIC50 in series [1] (setting [10]) was < 4.10. Consider `COc1ccc(/C=C2\Sc3ccc(C(=O)NCCN4CCCCCC4)cc3NC2=O)cc1` [Compound 38], for which the pIC50 in series [1] (setting [10]) and in series [7] (Table 6) was < 4.10 throughout. `O=C1Nc2cc(C(=O)NCc3ccccc3)ccc2S/C1=C\c1ccccc1F` [Compound 41]: the pIC50 in series [1] (setting [10]) and in series [7] (Table 6) was < 4.10 in each case. Consider `CN(C)c1ccccc1CNC(=O)c1ccc2c(c1)NC(=O)/C(=C/c1ccccc1F)S2` [Compound 42], for which the negative logarithm of the IC50 (pIC50) in series [1] (setting [10]) is < 4.10.
